Results as given in PMC6889097 (Virologica Sinica, 2019).
Like-named read-outs stand apart in the source and are kept apart here. Marks after values point to notes of the source that are not given here.

Assays:
[1] = system: lethal influenza virus infection; conditions: mouse, cited from earlier work
[2] = system: A/PuertoRico/8/1934 (H1N1) influenza virus; test: microbe, parasite or virus in culture; format: cell-based, influenza virus A/PuertoRico/8/1934 (H1N1)
CCL2 = test: cells; format: cell-based, human; conditions: for IC50: Homo sapiens
Cell viability = format: cell-based, human; conditions: human; for CC50: U937 cells; for CC50 at 48 h: uninfected U937 cells
How it was run: (§1)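 Uninfected U937 cells, 40,000/well (1 × 10^6 cells/mL) in RPMI 1640 + 10% FBS, were incubated with serially diluted test compound in 384-well plates for 48 h at 37 ℃/5% CO2. After the plates were spun at 500 ×g for 3 min, supernatant was replaced with medium containing 20% MTS reagent for 1 h at 37 ℃. OD490 was read against reference OD630, and CC50 was derived.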

CXCL10 = test: cells; format: cell-based, human; conditions: for IC50: Homo sapiens, U-937, read-out: IC50 CXCL10
U937 cells = test: Cell viability; format: cell-based, human; conditions: 50% cytotoxic concentration, MTS assay, U937 cells; validation panel (Table 2)
How it was run: as §1

[3] = Influenza A virus, H1N1, U-937, read-out: IC50 NA

Row | Compound | In vivo: the protective effect of mice from lethal influenza infection [1] | CC50 (Cell viability) [µM] | CC50 at 48 h (Cell viability) [µM] | reported effect on survival rate of influenza-infected mice ([1]; in vivo) | IC50 NA [2] | IC50 CCL2 (CCL2) | IC50 CXCL10 (CXCL10) | further results
1 | CC[C@@H]1/C=C(\C)C[C@H](C)C[C@H](OC)[C@H]2O[C@@](O)(C(=O)C(=O)N3CCCC[C@H]3C(=O)O[C@H](/C(C)=C/[C@@H]3CC[C@@H](O)[C@H](OC)C3)[C@H](C)[C@@H](O)CC1=O)[C@H](C)C[C@@H]2OC [Ascomycin, ascomycin] | + | 62 | – | – | – | – | – | antiviral effect in the U937 cell model (result in words) [2]: antiviral effects; IC50 [2, 3]: 21.3 µM; IC50 (CCL2; U-937, read-out: IC50 CCL2): 8.1 µM; IC50 (CXCL10): 9.9 µM
2 | Cc1nc(Nc2ncc(C(=O)Nc3c(C)cccc3Cl)s2)cc(N2CCN(CCO)CC2)n1 [Dasatinib] | – | – | > 90 | – | – | – | – | –
3 | Cc1ccc(-c2ncc(Cl)cc2-c2ccc(S(C)(=O)=O)cc2)cn1 [Etoricoxib, etoricoxib] | ±^j | > 50 | – | no improvement on the survival rate | – (key: –: lower than 50% inhibition or not effective) | – (key: –: lower than 50% inhibition or not effective) | – (key: –: lower than 50% inhibition or not effective) | effect on the production of CCL2 in U937 cell model (result in words) (CCL2): no inhibitory effect; effect on the production of CXCL10 in U937 cell model (result in words) (CXCL10): no inhibitory effect
4 | CC(C)n1c(/C=C/C(O)CC(O)CC(=O)O)c(-c2ccc(F)cc2)c2ccccc21 (stereo not shown) [Fluvastatin] | – | – | > 90 | – | – | – | – | –
5 | C=CC(=O)N1CCC[C@@H](n2nc(-c3ccc(Oc4ccccc4)cc3)c3c(N)ncnc32)C1 [Ibrutinib, ibrutinib] | +^i | 26.5 | – | improve the survival rate and pathology | –^h (key: –: lower than 50% inhibition or not effective) | – | – | reported protection of mice from lethal influenza infection ([1]; in vivo): protect mice from lethal influenza infection; IC50 (CCL2; U-937, read-out: IC50 CCL2): 0.62 µM; IC50 (CXCL10): 0.96 µM
6 | CC(C)Cc1ccc(C(C)C(=O)O)cc1 (stereo not shown) [Ibuprofen, ibuprofen] | – | > 50 | – | – | – (key: –: lower than 50% inhibition or not effective) | – (key: –: lower than 50% inhibition or not effective) | – (key: –: lower than 50% inhibition or not effective) | effect on the production of CCL2 in U937 cell model (result in words) (CCL2): no inhibitory effect; effect on the production of CXCL10 in U937 cell model (result in words) (CXCL10): no inhibitory effect
7 | C[C@H]1COc2c(N3CCN(C)CC3)c(F)cc3c(=O)c(C(=O)O)cn1c23 [Levofloxacin] | – | – | > 90 | – | – | – | – | reported survival rate in mice infected with the H1N1 PR8 virus ([1]; in vivo): increased the survival rate; IC50 (CCL2; U-937, 48 h, read-out: IC50 CCL2): ≤ 10 µM
8 | CCOC(=O)C1=C[C@@H](OC(CC)CC)[C@H](NC(C)=O)[C@@H](N)C1 [Oseltamivir] | + | – | – | – | – | – (key: –: lower than 50% inhibition or not effective) | – (key: –: lower than 50% inhibition or not effective) | antiviral effect in the U937 cell model (result in words) [2]: antiviral effects; IC50 ([2]; read-out: IC50 NA): 0.58 µM; CC50 (U937 cells): > 100 µM
9 | CC(C)Oc1ccc(-c2nc(-c3cccc4c3CC[C@@H]4NCCO)no2)cc1C#N [Ozanimod, ozanimod] | + | 26 | – | improve the survival rate and pathology | – (key: –: lower than 50% inhibition or not effective) | – | – | IC50 (CCL2; U-937, read-out: IC50 CCL2): 7.7 µM; IC50 (CXCL10): 10.7 µM
10 | O=C(O)C[C@H](O)C[C@H](O)/C=C/c1c(C2CC2)nc2ccccc2c1-c1ccc(F)cc1 [Pitavastatin] | – | – | > 90 | – | – | – | – | –
11 | CNCCCC1c2ccccc2C=Cc2ccccc21 [Protriptyline] | – | – | > 90 | – | – | – | – | –
12 | NC(=O)c1ncn([C@@H]2O[C@H](CO)[C@@H](O)[C@H]2O)n1 [Ribavirin] | – | > 160 | – | – | – | – (key: –: lower than 50% inhibition or not effective) | – (key: –: lower than 50% inhibition or not effective) | antiviral effect in the U937 cell model (result in words) [2]: antiviral effects; IC50 [2, 3]: 26.2 µM
13 | CN(CCOc1ccc(CC2SC(=O)NC2=O)cc1)c1ccccn1 (stereo not shown) [Rosiglitazone, rosiglitazone] | + | > 100 | – | improve the survival rate and pathology | – (key: –: lower than 50% inhibition or not effective) | – (key: –: lower than 50% inhibition or not effective) | – (key: –: lower than 50% inhibition or not effective) | –
14 | CCC(C)(C)C(=O)O[C@H]1C[C@@H](C)C=C2C=C[C@H](C)[C@H](CC[C@@H]3C[C@@H](O)CC(=O)O3)[C@H]21 [Simvastatin] | – | – | 66.8 | – | – | – | – | –
15 | CCOC(=O)N[C@@H]1CC[C@@H]2[C@@H](C1)C[C@H]1C(=O)O[C@H](C)[C@H]1[C@H]2/C=C/c1ccc(-c2cccc(F)c2)cn1 [Vorapaxar, vorapaxar] | + | > 80 | – | improve the survival rate and pathology | – (key: –: lower than 50% inhibition or not effective) | – | – | IC50 (CCL2; U-937, read-out: IC50 CCL2): 5.2 µM; IC50 (CXCL10): 13.3 µM
